# Bioassay records deposited in PubChem by Johns Hopkins Ion Channel Center.
# An excerpt weighted towards active compounds, which were near 2.3% of everything screened.
# TRPC6 act – mouse TRPC6 channel activation | Q61143 | HEK293-TRPC6 membrane potential dye fluorescence; active compounds read high | B-score at 10 µM | 310,000 tested, 0.13% active | AID 2550;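 active means B-score of the integrated fluorescence ratio above library mean plus 3 SD, and starting fluorescence ratio within library mean plus 5 SD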;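 further: higher score means more depolarization so channel activation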
# TRPC4 act – opens the mouse TRPC4 cation channel; Q9QUQ5; HEK293 TRPC4beta/mu-opioid, Fluo4 calcium fluorescence; active compounds read high; B-score at 10 µM; 310,000 tested, 0.49% active; AID 2237;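 active means B-score above 5 SD of library B-scores, and initial fluorescence ratio not above library mean plus 5 SD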;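 further: positive B-score marks a calcium rise read as TRPC4 activation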
# Target sequence (Q9QUQ5 whole entry, looked up): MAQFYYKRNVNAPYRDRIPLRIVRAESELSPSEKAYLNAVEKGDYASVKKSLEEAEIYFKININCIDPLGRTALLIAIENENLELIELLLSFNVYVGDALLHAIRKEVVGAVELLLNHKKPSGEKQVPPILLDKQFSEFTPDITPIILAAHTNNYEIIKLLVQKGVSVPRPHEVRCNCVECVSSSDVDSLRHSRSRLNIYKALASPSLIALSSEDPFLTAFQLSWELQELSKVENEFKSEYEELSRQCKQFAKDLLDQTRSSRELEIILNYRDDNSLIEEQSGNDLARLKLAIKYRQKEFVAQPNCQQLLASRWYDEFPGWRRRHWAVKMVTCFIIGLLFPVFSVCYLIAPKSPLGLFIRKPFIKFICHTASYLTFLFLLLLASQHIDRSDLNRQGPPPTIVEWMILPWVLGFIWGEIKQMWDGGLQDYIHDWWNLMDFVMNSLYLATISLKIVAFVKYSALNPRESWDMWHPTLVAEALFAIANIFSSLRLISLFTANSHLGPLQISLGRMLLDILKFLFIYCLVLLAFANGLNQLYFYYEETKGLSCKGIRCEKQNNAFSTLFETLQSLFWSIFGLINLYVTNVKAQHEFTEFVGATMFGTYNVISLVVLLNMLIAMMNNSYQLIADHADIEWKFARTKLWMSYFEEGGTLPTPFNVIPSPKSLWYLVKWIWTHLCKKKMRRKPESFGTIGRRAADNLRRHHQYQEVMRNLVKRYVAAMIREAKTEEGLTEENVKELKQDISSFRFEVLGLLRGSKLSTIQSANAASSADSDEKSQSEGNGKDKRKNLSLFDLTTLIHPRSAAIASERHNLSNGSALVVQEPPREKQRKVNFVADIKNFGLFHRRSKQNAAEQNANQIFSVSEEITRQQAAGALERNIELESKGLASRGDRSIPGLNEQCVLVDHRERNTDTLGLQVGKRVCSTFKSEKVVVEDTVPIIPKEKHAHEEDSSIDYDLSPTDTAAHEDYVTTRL
#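 Assay system: HEK293 cells stably co-expressing mouse TRPC4beta and mu-opioid receptor / Timing: Fluo4 dye loading 45 min at room temperature, 110 s recording / Signal: Fluo4 calcium-sensitive dye fluorescence, kinetic, 1 Hz baseline / Read-out: integrated baseline-normalised fluorescence ratio, converted to per-well B score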
# TRPC4 PAM – allosterically enhances the mouse TRPC4 cation channel. Q9QUQ5. B-score at 10 µM. AID 2227. 310,000 tested, 0.42% active. HEK293 TRPC4beta/mu-opioid, DAMGO EC20, Fluo-4 Ca2+ flux; active compounds read high;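 active means B-score of calcium response area above 5 SD of library B-scores, with initial fluorescence ratio within 5 SD of library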;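 further: B-score of integrated fluorescence ratio over time as area under calcium response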
# TRPC4 inh – inhibitors of mouse TRPC4 channel; Q9QUQ5; HEK293 TRPC4beta/mu-opioid, DAMGO-evoked Fluo4 calcium flux; active compounds read low; B-score at 10 µM; 300,000 tested, 0.39% active; AID 2247;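 active means B-score over 3 SD under the library average, no early fluorescence shift, positive overall ratio signal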
#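 Assay system: HEK293 cells with stable TRPC4beta plus mu-opioid receptor expression. Dosing: single dose. Measured by: Fluo4 Ca2+ flux fluorescence. Also added: DAMGO in two steps, submaximal then maximal. Read-out: B score from integrated Fluo4 fluorescence ratio.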
# TRPC6 inhibitor – mouse TRPC6 channel inhibition. B-score at 10 µM. AID 2553. 310,000 tested, 1.1% active. HEK293-TRPC6, membrane potential dye, ACh-evoked depolarization; active compounds read low;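 active means B-score under library mean minus 3 SD, initial fluorescence not abnormally high, positive integrated signal ratio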;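 further: B-score derived from integrated fluorescence ratio over the kinetic read; more negative B-score means stronger inhibition of depolarization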
# Starred values were filed as active, the others as inactive; i = inactive.
SMILES,TRPC6 act,TRPC4 act,TRPC4 PAM,TRPC4 inh,TRPC6 inhibitor
Cc1cccc(OCCCOc2cccc3cccnc23)c1C,i,i,11*,i,i
C=CCn1c(=O)c(CCC(=O)Nc2ccc(N3CCOCC3)cc2)nc2cc(C(F)(F)F)ccc21,i,i,i,i,i
CCOCCCNCc1cc(Br)ccc1OCc1ccccc1,i,i,i,-6*,i
Cc1nnc2sc(-c3csc4c3CCCC4)nn12,i,i,i,-6*,i
COc1ccc(CCN(C)C(=O)c2cc(S(=O)(=O)N3CCCCCC3)ccc2OC)cc1OC,i,i,i,i,i
CCOC(=O)N1CCc2c(sc(NC(=O)CN3CCOCC3)c2C(=O)Nc2ccccc2)C1,i,i,i,i,i
CCOC(=O)N1CCN(C(=S)NC(=O)c2ccc(F)c(F)c2)CC1,i,i,i,i,i
O=[N+]([O-])c1cc(-c2ccc(/C=N/n3cnnc3)o2)ccc1Cl,i,i,i,i,-13*
COc1ccccc1N1CCN(C2CCCN(S(=O)(=O)c3ccccc3)C2)CC1 (centres undefined),i,i,i,-6*,i
Cc1cc(Br)c(NC(=O)CN(C)CCOc2ccccc2)c(Br)c1,i,i,i,-6*,i
Cc1ccc2c(c1)N(C(=O)CCC(=O)Nc1ccccc1Br)CC(C)O2 (centres undefined),i,i,i,-9*,i
CCOc1ccc(S(=O)(=O)N2CCN(C(=S)NC3CC3)CC2)cc1,i,i,18*,i,i
CCOC(=O)C(=O)Nc1ccc(OCc2ccccc2)cc1,i,i,i,i,i
CN(C)CCCNc1ncnc2c1cnn2Cc1ccccc1Cl,i,i,18*,i,i
CC(c1ccccc1)C(NC(=O)OCC1c2ccccc2-c2ccccc21)C(=O)O (centres undefined),i,i,i,i,i
O=C(NC1CCCCC1)c1cc(S(=O)(=O)N2CCOCC2)c(Cl)cc1Cl,i,i,i,i,i
O=C(NCCO)C(=O)NCC1CCCN1S(=O)(=O)c1cccs1 (centres undefined),i,i,i,i,i
Cc1ccc(C)c(CN2CCC(CNC(=O)CCc3nnc4ccc(N5CCCCC5)nn34)CC2)c1,i,126*,i,i,i
CN1CCN(c2ccc(S(=O)(=O)N3CCCCC3)cc2NC(=O)c2ccc(C#N)cc2)CC1,i,i,11*,i,i
Cc1cc(C)c2c(n1)nn1c(NCCCN(C)C)cc(C)nc21,i,i,i,i,i
CCOC(=O)C1(CCOC)CCN(C(=O)Cc2ccc3ccccc3c2)CC1,i,i,i,i,i
CN(C)C(CNC(=O)c1cccs1)c1cccnc1 (centres undefined),i,i,i,i,i
CCN1CCN(c2ccc(S(=O)(=O)N3CCOCC3)cc2NC(=O)c2ccc(Cl)s2)CC1,i,i,i,i,i
COc1cc(CC(=O)N(C)CC(=O)Nc2ccc(Cl)c(C(F)(F)F)c2)cc(OC)c1OC,i,i,i,i,i
Cc1ccc(C(=O)c2no[n+]([O-])c2C(=O)c2ccc(C)cc2)cc1,i,i,29*,i,i
SMILES,TRPC6 act,TRPC4 act,TRPC4 PAM,TRPC4 inh,TRPC6 inhibitor
Cc1onc(-c2ccccc2)c1C(=O)NNC(=S)NC(=O)/C=C/c1ccccc1,i,59*,i,-7*,i
Cc1ccc(C(=O)Nc2ccccc2C(=O)O)cc1S(=O)(=O)Nc1ccc(Br)cc1,i,i,i,i,i
O=C(N/N=C/c1ccccn1)c1ccc([N+](=O)[O-])cc1Cl,i,i,i,i,i
O=C(NCCN1CCCC1)c1ccc2c(c1)N(Cc1cccc(Cl)c1)C(=O)c1ccccc1S2(=O)=O,i,i,i,i,i
Cc1nc(Nc2ccccc2)sc1C(=O)Nc1ccccc1,i,i,i,i,i
Cc1cc(=O)n2nc(N3CCCC(C(=O)NCCCN4CC(C)CC(C)C4)C3)sc2n1 (centres undefined),i,47*,i,i,i
O=C(NNC(=O)C1CCN(S(=O)(=O)c2ccc(Cl)cc2)CC1)c1ccccc1O,i,i,i,i,i
Cc1cc(C)n(-c2nc(SCC(=O)O)c3c4c(sc3n2)COC(C)(C)C4)n1,i,i,i,i,i
Cc1ccc(-n2nc(-c3cccs3)cc2C(=O)NCC2CCCO2)c(C)c1 (centres undefined),i,55*,i,-7*,i
O=C(Nc1ccccc1C(=O)Nc1ccc(Br)cn1)c1cccc([N+](=O)[O-])c1,i,i,i,i,i
CC(=O)N(c1ccc(Cl)cc1)c1c[nH]c2ccccc12,i,i,i,-6*,i
COc1ccc(C)cc1Nc1n[n+](-c2ccccc2)c(-c2c(Cl)cccc2Cl)s1,i,67*,i,i,-5.4*
CC1=C(C(=O)OC(C)C)C(c2ccc(C)o2)C(C(=O)OC(C)C)=C(C)N1,i,i,i,i,i
Cc1ccc(N(Cc2ccccc2)C(=O)c2cc(S(=O)(=O)N3CCOCC3)ccc2Cl)cc1,i,i,10*,i,i
CCCNC(=O)OCCC12CC3CC(CC(C3)C1)C2,i,i,10*,i,i
c1ccc(CCN=C2CCCc3c2[nH]c2ccccc32)cc1,i,155*,i,i,i
O=C1CN(C(=O)COC(=O)C2CCN(S(=O)(=O)c3ccccc3C(F)(F)F)CC2)c2ccccc2N1,i,i,11*,i,i
C/C(=N\Nc1nc(C)cc(C)n1)c1ccc(N2CCOCC2)cc1,i,i,i,i,i
COc1ccc(NS(=O)(=O)c2cc(NC(=O)c3ccc(=O)[nH]c3)ccc2N2CCCC2)cc1,i,i,i,i,i
COc1cc(CNC2CCCC2)c(Br)cc1OC1CCCC1,i,i,i,-7*,i
